This is a sample that favours compounds with a hit; in the whole collection about 1.3% have one here.
MDM2 E3 inh: MDM2-luciferase reporter signal enhancers, primary screen, MDM2 E3 ligase inhibitor project, cell-based, luminescence, 1536-well; cell-based MDM2 ubiquitination luciferase reporter, 2 h; 0 = plate control, 100 = twice control, blank-subtracted; 210,000 compounds, 0.11% hits; E3 ubiquitin-protein ligase Mdm2 (Homo sapiens), Q00987; signal enhancement, % at 5 µM;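 active = signal enhancement of 30% or more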;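 also: luminescence tracks abundance of the self-degrading MDM2-luciferase fusion protein; higher signal means inhibition of MDM2 E3 ligase activity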
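System: stable MDM2–luciferase fusion reporter cells / Input: 2000 cells seeded into each well / Schedule: 4 h settle plus 2 h compound, 37 °C / Compound: single-point 5 µM / Buffer or medium: cells held in DMEM / Benchmarks: control and blank well means / Evaluation: percent signal gain over controls, blank-subtracted / Measured by: luciferase luminescence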
Wee1 stabilizer: Wee1 degradation inhibitors, primary screen, cell-based, HeLa, Wee1K328M-luciferase, luminescence. Wee1-like protein kinase (Homo sapiens), P30291. HeLa Luc-Wee1K328M stability; 100% = proteasome inhibitor MG132 effect. reporter increase, % at 5 µM. 220,000 compounds, 1.2% hits. AID 1321, 2008;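 active = activation above the mean of all tested compounds plus 3 SD, set per screening run, cut at about 8.8% in these data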;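 also: cells exposed to compound for 20 h before luminescence read; 0% = DMSO alone and 100% = MG132 at 30 µM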
Hsp70 act: Hsp70 transcriptional activators, primary screen, cell-based, HeLa, Hsp70 promoter luciferase, luminescence, 10 µM; activation, % at 10 µM; 200,000 compounds, 0.04% hits; HeLa Hsp70 promoter luciferase reporter; scaled: vehicle 0, proteasome-inhibitor control 100%;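 active = activation above the mean across all tested compounds plus 3 SD, cutoff set per campaign, cut at about 5.5% in these data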;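 also: 100% = MG132 at 30 µM as the positive control and 0% = DMSO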
Pf gamet viab: late stage P. falciparum gametocyte viability inhibitors, primary screen, ATP luminescence, HTS. P. falciparum stage V gametocytes, 24 h. 150,000 compounds, 0.065% hits. AID 743093, 2013. inhibition, % at 10.9 µM;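 active = inhibition above the mean plus 3 SD of compounds within the control limits, set per campaign, cut at about 38% in these data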;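 also: 0% = DMSO wells and 100% = medium only without gametocytes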
Hsp70 act dose: Hsp70 transcriptional activators, dose response, cell-based, HeLa, Hsp70 promoter luciferase, luminescence, triplicate; shares compounds with Hsp70 act; HeLa hsp70.1pr-luc reporter; calls only at 99 µM; 70 compounds, 10% hits; AID 1252, 2008;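 active = over 50% activation at some tested dose; inactive = under 50% activation at every tested dose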
Wee1 degr conf: Wee1 degradation inhibitors, confirmation, cell-based, HeLa, Wee1K328M-luciferase, luminescence, triplicate; shares compounds with Wee1 stabilizer; 1,100 compounds, 4% hits; activation, % at 5 µM; HeLa Luc-Wee1K328M degradation; vehicle 0%, proteasome-blocked wells 100%; AID 1410, 2008; in the data active = activation above about 8.9%
* = called active by the depositor; i = inactive; . = not tested or not shown.

SMILES	MDM2 E3 inh	Wee1 stabilizer	Hsp70 act	Pf gamet viab	others
COC(=O)C1=C(c2ccccc2OCc2ccccc2)C[C@@H]2CC[C@H]1N2C(=O)NCCOc1ccccc1Cl	.	.	.	2
CCCCC(=O)N/N=C/c1c(O)n(CCc2ccccc2)c(=O)[nH]c1=O	-9	21*	.	-2	Wee1 degr conf=2
N#CCCn1cc(C(=O)Nc2ccccc2Cl)c(-c2ccc(F)cc2)n1	.	.	.	11
Cc1ccc(N2C(=O)NC(=O)/C(=C\C=C\c3ccco3)C2=O)cc1C	53*	-2	0	6
Cc1nn(Cc2ccccc2)c(C)c1C(=O)OCC(=O)NC1CCS(=O)(=O)C1 (configuration not stated)	7	0	0	.
C=C1C(=O)O[C@H]2[C@H]1[C@H](OC(=O)CC(=O)O[C@@H]1C[C@@H](C)[C@@H]3C=CC(=O)[C@@]3(C)[C@H]3OC(=O)C(=C)[C@H]13)C[C@@H](C)[C@H]1C=CC(=O)[C@]12C	-4	.	.	-30
COc1ccc(NC2=NC(C)(C)CS2)cc1	-3	16*	0	-2	Wee1 degr conf=2
Cc1c(CCN)ccc2c1[nH]c1ccccc12	-15	-4	.	.
CNc1cc(Cl)c2nonc2c1[N+](=O)[O-]	-4	2	18*	.	Hsp70 act dose=i
CCC(=Nc1ccc2c(c1)CCC2)c1c(O)n(-c2ccc(OC)cc2)c(=O)[nH]c1=O	-11	-3	.	-1
COc1ccc(NC2=NCC(C)S2)cc1 (configuration not stated)	-8	2	0	-45
O=C1Nc2ccccc2C1Cc1nc2ccccc2c(=O)n1-c1ccccc1 (configuration not stated)	4	1	.	21
COC(=O)C1CN(C#N)N(c2ccc(Cl)cc2)C12c1ccccc1-c1ccccc12 (configuration not stated)	-36	3	6.6*	.	Hsp70 act dose=i
CCCOP(=O)(OCCC)C(NC(=O)c1ccccc1)=C(Cl)Cl	-3	0	0	-10
CCn1cc(CN2CCCC(C(=O)c3sccc3C)C2)cn1 (configuration not stated)	-6	11*	0	11	Wee1 degr conf=1
Cc1cc([N+](=O)[O-])c(Cl)cc1NC(=O)C(C)C	-7	0	0	.

Screens: PubChem, several laboratories
